Results reported in ChEMBL document CHEMBL3600351, “Exploiting translational stalling peptides in an effort to extend azithromycin interaction within the prokaryotic ribosome nascent peptide exit tunnel” (Bioorg Med Chem, 2015).
Converted amounts (≈) assume the structure as drawn. The source made the active and inactive calls. The calls are words filed in the database; no cut-off is given here.

Columns and labels:
Staphylococcus aureus [1] = test: Antibacterial activity against Erm+ methicillin-resistant Staphylococcus aureus ATCC 33591 assessed as inhibition of bacterial growth after 18 hrs by liquid microdilution method; assay type: functional
In short: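 MRSA grown overnight at 37 °C in Nutrient broth, diluted 1:1000 in the same medium, then plated with the compounds. Growth was judged by comparing OD600 before and after 18 h at 37 °C. MIC50 was taken by liquid microdilution. Vancomycin was the positive control. Each compound was run in triplicate and standardized against an internal vehicle control.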

Staphylococcus aureus [2] = test: Ratio of MIC50 for Staphylococcus aureus ATCC 29213 in absence of 50% bovine serum to MIC50 for Staphylococcus aureus ATCC29213 in presence of 50% bovine serum; assay type: functional
In short: (§1)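 S. aureus ATCC 29213 overnight culture (37 °C) diluted 1:1000 in 50% bovine serum/broth and run by liquid microdilution. Growth was taken from OD600 change over 18 h at 37 °C to give MIC50, in triplicate against a vehicle control. The enhancement ratio is MIC50 without serum divided by MIC50 with serum.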

[3] = Inhibition of ribosome nascent peptide exit tunnel in Escherichia coli S30 extract assessed as inhibition of prokaryotic translation in presence of amino acids incubated for 20 mins by luciferase reporter gene assay
In short: (§2)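 E. coli S30 cell-free extract with all amino acids, preincubated with compound for 20 min at room temperature. Luciferase control template added, translation run 60 min at 37 °C, then stopped by 5 min on ice. Luminescence was read after luciferin addition. IC50 from nonlinear fit, triplicate, normalized to vehicle control.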

Escherichia coli [4] = test: Antibacterial activity against Escherichia coli ATCC 27856 assessed as inhibition of bacterial growth after 18 hrs by liquid microdilution method; assay type: functional
In short: (§3)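 Liquid microdilution. Overnight 37 °C cultures, E. coli ATCC 27856 in LB and S. aureus ATCC 29213 in TSB, diluted 1:1000 in the same medium and exposed to compound. Growth was taken from OD600 before and after 18 h at 37 °C. MIC50 is the read-out. Triplicate, normalized to an internal vehicle control.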

[5] = Binding affinity to ribosome nascent peptide exit tunnel in rabbit reticulocyte extract assessed as inhibition of eukaryotic translation in presence of amino acids incubated for 20 mins by luciferase reporter gene assay; set-up: species or system Oryctolagus cuniculus
In short: as §2, with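 “Nuclease-treated rabbit reticulocyte lysate” for “E. coli S30 cell-free extract”, “90” for “60”, “30” for “37”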

Staphylococcus aureus [6] = test: Antibacterial activity against Staphylococcus aureus ATCC 29213 assessed as inhibition of bacterial growth after 18 hrs by liquid microdilution method; assay type: functional; settings: ATCC 29213, 18 h; in short: as §3
Staphylococcus aureus [7] = test: Antibacterial activity against Staphylococcus aureus ATCC 29213 assessed as inhibition of bacterial growth after 18 hrs in presence of 50% bovine serum by liquid microdilution method; assay type: functional; settings: ATCC 29213, 18 h; in short: as §1
Escherichia coli [8] = test: Inhibition of ribosome nascent peptide exit tunnel in Escherichia coli S30 extract assessed as inhibition of prokaryotic translation in presence of amino acids incubated for 20 mins by luciferase reporter gene assay relative to azithromycin

Compound	MIC50 (Staphylococcus aureus [1])	Ratio (Staphylococcus aureus [2])	IC50 [3]	MIC50 (Escherichia coli [4]; ATCC 27856, 18 h)	IC50 [5]	MIC50 (Staphylococcus aureus [6])	MIC50 (Staphylococcus aureus [7])	MIC50 (Escherichia coli [4])	fold change (FC) (Escherichia coli [8])
CC[C@H]1OC(=O)[C@H](C)[C@@H](O[C@H]2C[C@@](C)(OC)[C@@H](O)[C@H](C)O2)[C@H](C)[C@@H](O[C@@H]2O[C@H](C)C[C@H](N(C)C)[C@H]2O)[C@](C)(O)C[C@@H](C)CN(Cc2ccc(-c3cn(CCc4cn(C)c5ccccc45)nn3)cc2)[C@H](C)[C@@H](O)[C@]1(C)O	inactive	4	641 nM	128 µg/mL (≈ 122 µM)	> 250000 nM	6.25 µg/mL (≈ 5.96 µM)	1.56 µg/mL	–	–
CC[C@H]1OC(=O)[C@H](C)[C@@H](O[C@H]2C[C@@](C)(OC)[C@@H](O)[C@H](C)O2)[C@H](C)[C@@H](O[C@@H]2O[C@H](C)C[C@H](N(C)C)[C@H]2O)[C@](C)(O)C[C@@H](C)CN(CCCCc2cn(CCn3ccc4cc(F)ccc43)nn2)[C@H](C)[C@@H](O)[C@]1(C)O	inactive	5	646 nM	16 µg/mL (≈ 15.7 µM)	> 250000 nM	1.56 µg/mL (≈ 1.53 µM)	0.31 µg/mL	–	–
CC[C@H]1OC(=O)[C@H](C)[C@@H](O[C@H]2C[C@@](C)(OC)[C@@H](O)[C@H](C)O2)[C@H](C)[C@@H](O[C@@H]2O[C@H](C)C[C@H](N(C)C)[C@H]2O)[C@](C)(O)C[C@@H](C)CN(CCCCc2cn(CCn3ccc4cc(OC)ccc43)nn2)[C@H](C)[C@@H](O)[C@]1(C)O	inactive	10	238 nM	16 µg/mL (≈ 15.5 µM)	> 250000 nM	1.56 µg/mL (≈ 1.51 µM)	0.16 µg/mL	–	–
CC[C@H]1OC(=O)[C@H](C)[C@@H](O[C@H]2C[C@@](C)(OC)[C@@H](O)[C@H](C)O2)[C@H](C)[C@@H](O[C@@H]2O[C@H](C)C[C@H](N(C)C)[C@H]2O)[C@](C)(O)C[C@@H](C)CN(Cc2ccc(-c3cn(CCc4c[nH]c5ccc(F)cc45)nn3)cc2)[C@H](C)[C@@H](O)[C@]1(C)O	inactive	2	2030 nM	–	> 250000 nM	3.13 µg/mL (≈ 2.97 µM)	1.56 µg/mL	inactive	–
CC[C@H]1OC(=O)[C@H](C)[C@@H](O[C@H]2C[C@@](C)(OC)[C@@H](O)[C@H](C)O2)[C@H](C)[C@@H](O[C@@H]2O[C@H](C)C[C@H](N(C)C)[C@H]2O)[C@](C)(O)C[C@@H](C)CN(C)[C@H](C)[C@@H](O)[C@]1(C)O [AZITHROMYCIN]	inactive	6	292 nM	4 µg/mL (≈ 5.34 µM)	> 250000 nM	0.78 µg/mL (≈ 1.04 µM)	0.13 µg/mL	–	–
CC[C@H]1OC(=O)[C@H](C)[C@@H](O[C@H]2C[C@@](C)(OC)[C@@H](O)[C@H](C)O2)[C@H](C)[C@@H](O[C@@H]2O[C@H](C)C[C@H](N(C)C)[C@H]2O)[C@](C)(O)C[C@@H](C)CN(Cc2ccc(-c3cn(CCN4CCc5ccccc54)nn3)cc2)[C@H](C)[C@@H](O)[C@]1(C)O	inactive	2	555 nM	64 µg/mL (≈ 61.7 µM)	> 250000 nM	1.56 µg/mL (≈ 1.5 µM)	0.78 µg/mL	–	–
CC[C@H]1OC(=O)[C@H](C)[C@@H](O[C@H]2C[C@@](C)(OC)[C@@H](O)[C@H](C)O2)[C@H](C)[C@@H](O[C@@H]2O[C@H](C)C[C@H](N(C)C)[C@H]2O)[C@](C)(O)C[C@@H](C)CN(CCCCc2cn(CCn3ccc4ccccc43)nn2)[C@H](C)[C@@H](O)[C@]1(C)O	inactive	10	128 nM	64 µg/mL (≈ 63.9 µM)	> 250000 nM	1.56 µg/mL (≈ 1.56 µM)	0.16 µg/mL	–	2.3
CC[C@H]1OC(=O)[C@H](C)[C@@H](O[C@H]2C[C@@](C)(OC)[C@@H](O)[C@H](C)O2)[C@H](C)[C@@H](O[C@@H]2O[C@H](C)C[C@H](N(C)C)[C@H]2O)[C@](C)(O)C[C@@H](C)CN(Cc2ccc(-c3cn(CCc4c[nH]c5ccccc45)nn3)cc2)[C@H](C)[C@@H](O)[C@]1(C)O	inactive	2	120 nM	–	> 250000 nM	3.13 µg/mL (≈ 3.02 µM)	1.56 µg/mL	inactive	–
CC[C@H]1OC(=O)[C@H](C)[C@@H](O[C@H]2C[C@@](C)(OC)[C@@H](O)[C@H](C)O2)[C@H](C)[C@@H](O[C@@H]2O[C@H](C)C[C@H](N(C)C)[C@H]2O)[C@](C)(O)C[C@@H](C)CN(Cc2ccc(-c3cn(CCn4ccc5cc(OC)ccc54)nn3)cc2)[C@H](C)[C@@H](O)[C@]1(C)O	inactive	2	504 nM	–	> 250000 nM	1.56 µg/mL (≈ 1.46 µM)	0.78 µg/mL	inactive	–
CC[C@H]1OC(=O)[C@H](C)[C@@H](O[C@H]2C[C@@](C)(OC)[C@@H](O)[C@H](C)O2)[C@H](C)[C@@H](O[C@@H]2O[C@H](C)C[C@H](N(C)C)[C@H]2O)[C@](C)(O)C[C@@H](C)CN(Cc2ccc(-c3cn(CCn4ccc5cc([N+](=O)[O-])ccc54)nn3)cc2)[C@H](C)[C@@H](O)[C@]1(C)O	inactive	4	442 nM	128 µg/mL (≈ 118 µM)	> 250000 nM	1.56 µg/mL (≈ 1.44 µM)	0.39 µg/mL	–	–
CC[C@H]1OC(=O)[C@H](C)[C@@H](O[C@H]2C[C@@](C)(OC)[C@@H](O)[C@H](C)O2)[C@H](C)[C@@H](O[C@@H]2O[C@H](C)C[C@H](N(C)C)[C@H]2O)[C@](C)(O)C[C@@H](C)CN(Cc2ccc(-c3cn(CCc4c[nH]c5ccc(Cl)cc45)nn3)cc2)[C@H](C)[C@@H](O)[C@]1(C)O	inactive	1	586 nM	–	> 250000 nM	1.56 µg/mL (≈ 1.46 µM)	1.56 µg/mL	inactive	–
CC[C@H]1OC(=O)[C@H](C)[C@@H](O[C@H]2C[C@@](C)(OC)[C@@H](O)[C@H](C)O2)[C@H](C)[C@@H](O[C@@H]2O[C@H](C)C[C@H](N(C)C)[C@H]2O)[C@](C)(O)C[C@@H](C)CN(CCCCc2cn(CCn3ccc4cc(Cl)ccc43)nn2)[C@H](C)[C@@H](O)[C@]1(C)O	inactive	5	490 nM	64 µg/mL (≈ 61.8 µM)	> 250000 nM	0.78 µg/mL (≈ 0.753 µM)	0.16 µg/mL	–	–
CC[C@H]1OC(=O)[C@H](C)[C@@H](O[C@H]2C[C@@](C)(OC)[C@@H](O)[C@H](C)O2)[C@H](C)[C@@H](O[C@@H]2O[C@H](C)C[C@H](N(C)C)[C@H]2O)[C@](C)(O)C[C@@H](C)CN(Cc2ccc(-c3cn(CCn4ccc5cc(F)ccc54)nn3)cc2)[C@H](C)[C@@H](O)[C@]1(C)O	inactive	2	463 nM	64 µg/mL (≈ 60.8 µM)	> 250000 nM	1.56 µg/mL (≈ 1.48 µM)	0.78 µg/mL	–	–
CC[C@H]1OC(=O)[C@H](C)[C@@H](O[C@H]2C[C@@](C)(OC)[C@@H](O)[C@H](C)O2)[C@H](C)[C@@H](O[C@@H]2O[C@H](C)C[C@H](N(C)C)[C@H]2O)[C@](C)(O)C[C@@H](C)CN(CCCCc2cn(CCc3c[nH]c4ccc(F)cc34)nn2)[C@H](C)[C@@H](O)[C@]1(C)O	inactive	5	2600 nM	32 µg/mL (≈ 31.4 µM)	> 250000 nM	0.78 µg/mL (≈ 0.765 µM)	0.16 µg/mL	–	–
CC[C@H]1OC(=O)[C@H](C)[C@@H](O[C@H]2C[C@@](C)(OC)[C@@H](O)[C@H](C)O2)[C@H](C)[C@@H](O[C@@H]2O[C@H](C)C[C@H](N(C)C)[C@H]2O)[C@](C)(O)C[C@@H](C)CN(CCCCc2cn(CCn3ccc4cc([N+](=O)[O-])ccc43)nn2)[C@H](C)[C@@H](O)[C@]1(C)O	inactive	2.5	811 nM	16 µg/mL (≈ 15.3 µM)	> 250000 nM	1.56 µg/mL (≈ 1.49 µM)	0.63 µg/mL	–	–
CC[C@H]1OC(=O)[C@H](C)[C@@H](O[C@H]2C[C@@](C)(OC)[C@@H](O)[C@H](C)O2)[C@H](C)[C@@H](O[C@@H]2O[C@H](C)C[C@H](N(C)C)[C@H]2O)[C@](C)(O)C[C@@H](C)CN(CCCCc2cn(CCc3c[nH]c4ccccc34)nn2)[C@H](C)[C@@H](O)[C@]1(C)O	inactive	10	540 nM	16 µg/mL (≈ 16 µM)	> 250000 nM	0.78 µg/mL (≈ 0.779 µM)	0.078 µg/mL	–	–
